In brackets after ≈: the same amount, converted by molar mass.

What all share (assay type): functional
Conditions in all cases: read-out: ED50 (the source's name)

One assay has as its system A549. Briefly: Cytotoxicity against human A549 cells. An outline of the steps:
(§1)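 Cell lines were obtained from the American Type Culture Collection. Cytotoxicity was tested in vitro, and values are reported as ED50 in µg/mL.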

The test system of a further assay is HT-29. Nature of the assay: Cytotoxicity against human HT-29 cells. An outline of the steps:
as §1

For the next assay, the system named is P388. Briefly: Cytotoxicity against mouse P388 cells. An outline of the steps:
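Mouse lymphocytic leukemia P-388 cells were supplied by the Pezzuto laboratory at the University of Illinois at Chicago. Cytotoxicity was tested in vitro, and values are reported as ED50 in µg/mL.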

For `C=C1CC/C=C(\C)CCC2=C(C(C)C)C(=O)C[C@@]2(C)CC1=O`, the EC50 in the assay with A549 was over 50 mg/L; with HT-29, over 50 mg/L; in the assay on P388, 3.89 mg/L (≈ 12.9 µM).
Consider `C=C1CC/C=C(\C)CCC2=C(C(C)C)C(=O)C[C@@]2(C)C[C@H]1O` (relative stereo), for which the EC50 with A549 is 8.1 mg/L (≈ 26.8 µM); in the assay on HT-29, 9.19 mg/L (≈ 30.4 µM); with P388, 3.82 mg/L (≈ 12.6 µM).
With `C=C1CC[C@H]2O[C@@]2(C)C/C=C2/[C@@H](C(C)C)C(=O)C[C@]2(C)CC1=O` (relative stereo), the values for the EC50 in the assay on A549, in the assay with HT-29 and in the assay on P388 were 8.56 mg/L (≈ 27.1 µM), 7.84 mg/L (≈ 24.8 µM) and 2.48 mg/L (≈ 7.84 µM), respectively.
As to `C=C1CC[C@@H](OO)C(=C)CCC2=C(C(C)C)C(=O)C[C@@]2(C)CC1=O` (relative stereo), the EC50 in the assay with A549 turned out to be 0.57 mg/L (≈ 1.71 µM); in the assay on HT-29, 0.31 mg/L (≈ 0.932 µM); in the assay on P388, 0.052 mg/L (≈ 0.156 µM).
On the same counts, the results for `C=C1CC/C=C(\C)C/C=C2/[C@@H](C(C)C)C(=O)C[C@]2(C)CC1=O` (relative stereo) are over 50 mg/L, 27.3 mg/L (≈ 90.9 µM) and 2.6 mg/L (≈ 8.65 µM).
The matching figures for `C=C1CC/C=C(\C)C[C@H]2O[C@@]23[C@@H](C(C)C)C(=O)C[C@]3(C)CC1=O` (relative stereo): 7.74 mg/L (≈ 24.5 µM), 6.39 mg/L (≈ 20.2 µM) and 3.83 mg/L (≈ 12.1 µM).

For the origin of these results see ChEMBL document CHEMBL1155744, “Cytotoxic dolabellane diterpenes from the Formosan soft coral Clavularia inflata” (2001).
